# bIAP act = intestinal alkaline phosphatase (bovine) activation; purified bovine IAP, CDP-star luminescence, 30 min; active compounds read high; fold of DMSO-control signal, blank-subtracted; activation factor at 20 µM; actives 0.17% (n = 200,000); AID 1016;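 active = activation factor of 2 or more at 20 µM, a signal rise over negative controls twice the positive control's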
# mIAP activ = mouse IAP activation; activation factor at 10 µM; muIAP, CDP-Star luminescence, 30 min; active compounds read high; 1 = vehicle-only enzyme signal, 0 = enzyme-free wells; actives 0.24% (n = 330,000);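 active = activation factor of at least 2 at 20 µM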
#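 System: Mouse IAP enzyme | Also added: CDP-Star substrate | Dosing: Compounds dispensed in DMSO | Schedule: 30 min enzyme-substrate-compound incubation at room temperature | Technique: Chemiluminescence readout | Control set: DMSO-only wells and no-enzyme negative control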
# bIAP inhibitor = intestinal alkaline phosphatase (bovine) inhibition | inhibition, % at 20 µM | purified bovine IAP, CDP-star luminescence, 30 min | 190,000 tested, under 10 active | AID 1019;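 active = over 50% inhibition of intestinal alkaline phosphatase at 20 µM in the single-dose screen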
#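 test system = bovine IAP enzyme | medium = DEA buffer 100 mM, pH 9.8, with MgCl2 1.0 mM, ZnCl2 0.02 mM | detection = luminescence | dosing = single compound dose of 20 µM, 2% DMSO final | incubation = 30 min reaction at room temperature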
# mIAP inh = mouse IAP inhibition. purified mouse IAP, CDP-Star luminescence, 30 min. inhibition, % at 10 µM. actives 0.2% (n = 330,000);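 active = inhibition of at least 40% at 10 µM in the primary screen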;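 note: plate controls were DMSO with enzyme for no effect and no enzyme wells for full effect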
# hIAP activ = increases human intestinal alkaline phosphatase activity. purified human IAP, CDP-Star luminescence, 30 min; active compounds read high; 1 = vehicle-only enzyme, 0 = enzyme-free background. activation factor at 10 µM. actives 0.16% (n = 330,000);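 active = activation factor of the enzyme at least 2-fold when tested at 20 µM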
# Target sequence (P09923 whole entry, looked up): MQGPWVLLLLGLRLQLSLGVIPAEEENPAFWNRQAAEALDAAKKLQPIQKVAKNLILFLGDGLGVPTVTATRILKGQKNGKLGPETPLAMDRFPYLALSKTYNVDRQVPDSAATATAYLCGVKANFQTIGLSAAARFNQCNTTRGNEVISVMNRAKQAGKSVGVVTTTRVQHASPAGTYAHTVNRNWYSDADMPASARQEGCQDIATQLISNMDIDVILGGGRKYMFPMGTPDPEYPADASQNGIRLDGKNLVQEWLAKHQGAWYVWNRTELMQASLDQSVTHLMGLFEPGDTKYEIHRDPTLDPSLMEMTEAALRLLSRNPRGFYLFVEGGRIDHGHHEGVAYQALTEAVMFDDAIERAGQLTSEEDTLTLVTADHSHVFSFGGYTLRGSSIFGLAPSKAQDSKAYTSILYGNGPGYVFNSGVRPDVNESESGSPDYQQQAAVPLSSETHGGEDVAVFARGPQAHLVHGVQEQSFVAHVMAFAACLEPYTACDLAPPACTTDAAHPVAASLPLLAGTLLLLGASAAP
# hIAP block = blocks human intestinal alkaline phosphatase | actives 0.12% (n = 330,000) | inhibition, % at 10 µM | purified IAP, CDP-Star luminescence, 30 min;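 active = inhibition reaching a set limit with compound at 10 µM in the primary screen, cut at about 35% in these data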;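 note: plate controls were DMSO wells with enzyme for no effect and no-enzyme buffer wells for full effect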
# * = called active by the depositor; i = inactive; / = no result shown. A selection: hits, their analogues and other compounds. The true share with any hit is near 0.79%.
SMILES,bIAP act,mIAP activ,bIAP inhibitor,mIAP inh,hIAP activ,hIAP block
CC(NC(=S)Nc1cccc(C(F)(F)F)c1)C(C)(C)C (stereo unspecified),0.8,3.67*,15.3,-266.5,1.17,-16.7
O=C(CSc1ncccn1)Nc1ccccc1,0.9,0.929,5.0,7.1,0.985,1.5
COC(=O)c1ccc(NC(=S)NC2CCc3ccccc32)cc1 (stereo unspecified),1,2.9*,-1.2,-189.9,1.04,-4.0
Cc1ccc(/C=N/Nc2ncnc3nc[nH]c23)cc1,/,0.883,/,11.7,2.17*,-116.6
COc1ccc(CCNC(=O)CCCCC(=O)NCCc2ccc(OC)cc2)cc1,/,0.903,/,9.7,0.979,2.1
COc1cc(CNCc2ccccn2)ccc1OCc1c(Cl)cccc1Cl,2.5*,1.44,-145.6,-44.2,0.934,6.6
C[C@@H]1C=C[C@](Cc2ccccc2)(C(=O)NCCc2c[nH]c3ccccc23)N1C(=O)c1ccccc1,2.1*,1.27,-111.0,-27.5,0.933,6.7
N#C/C(=C\c1ccccc1Cl)C(=O)NC(=O)Oc1ccccc1,0.9,0.998,9.0,0.2,0.89,11.0
CCCn1c(N)c(C(c2ccc(C(=O)OC)cc2)N2CCN(c3ccccc3)CC2)c(=O)[nH]c1=O (stereo unspecified),1.4,1.18,-44.8,-18.3,1.01,-1.3
O=C(NCC1CCN(Cc2cccc(Cl)c2)CC1)Nc1ccc(Cl)cc1,/,3.1*,/,-210.5,1.42,-41.7
COc1cc(CCCN2CCNC[C@@H]2Cc2ccc(O)cc2)cc(OC)c1OC,/,0.963,/,3.7,1,-0.4
Cc1nc2c3ccccc3nc(NNC(=O)CCC(=O)N3CCN(c4ccccc4F)CC3)n2n1,/,0.931,/,6.9,1.97,-97.0
Cn1nnnc1NCc1cccc(Cl)c1Cl,1,1.05,-4.5,-5.0,0.91,9.0
CCc1ccc(NC(=O)C2CCN(S(=O)(=O)c3ccc4c(c3)CC(C)N4C(C)=O)CC2)cc1 (stereo unspecified),/,2.13*,/,-112.6,0.923,7.7
CCCN(CCC)C(=O)CSc1nc2n[nH]c(C)c2c(=N)n1-c1ccc(OC)cc1,2.9*,1.28,-190.4,-27.6,1.1,-10.5
Cc1cccc(NC(=O)CCS(=O)(=O)c2cc3c(cc2Cl)NC(=O)CO3)c1,/,1.01,/,-1.1,0.84,16.0
CCc1cccc(NC(=O)C2CCN(S(=O)(=O)c3ccc4c(c3)CC(C)N4C(C)=O)CC2)c1 (stereo unspecified),/,2.15*,/,-115.3,0.958,4.2
Cc1nn(C)c(C)c1NC(=O)Nc1ccc(Cl)c(Cl)c1,1,2.14*,2.2,-114.1,1.1,-10.3
CCN(CC)CCCNc1nc2ccccc2c2nc(-c3ccncc3)nn12,/,0.88,/,12.0,0.941,5.9
Cc1ccn2c(Nc3ccccc3C)c(-c3ccccn3)nc2c1,2.1*,0.878,-112.2,12.2,1.22,-22.4
S=C(Nc1ccc(Cl)cc1)NC1CC2CCCC(C1)N2C1CCCC1 (stereo unspecified),1.5,1.97,-50.1,-96.5,0.913,8.7
COc1cccc(CC(=O)NC2CCSc3ccccc32)c1 (stereo unspecified),/,0.995,/,0.5,0.87,13.0
CC(=O)Nc1cccc(NC(=O)Nc2ccc(C)c(Cl)c2)c1,1,2.11*,-2.3,-110.8,1.18,-17.7
Cc1cc(C)n(-c2nc(NCCC(C)C)c3c4c(sc3n2)COC(C)(C)C4)n1,2.4*,/,-141.3,/,/,/
O=C(NC1CCSc2ccccc21)c1cc(S(=O)(=O)N2CCOCC2)ccc1Cl (stereo unspecified),/,1.02,/,-1.7,0.803,19.7
SMILES,bIAP act,mIAP activ,bIAP inhibitor,mIAP inh,hIAP activ,hIAP block
O=c1oc2c3c4c(cc2c2c1CCC2)OCCN4CCC3,1.1,0.913,-11.7,8.7,0.851,14.9
Cc1ccc(C(O)c2nc3ccccc3n2C(C)C)cc1 (stereo unspecified),2.5*,1.03,-149.2,-2.9,0.974,2.6
CN(NC1OC(=O)c2ccccc21)c1ccccc1[N+](=O)[O-] (stereo unspecified),/,1.02,/,-1.9,1.02,-1.7
COc1ccc(-c2csc(=Nc3ccccc3)n2CCO)cc1,2*,0.909,-95.3,9.1,1.03,-2.6
CC(NC(=O)Nc1ccccc1)C(c1cccs1)N1CCOCC1 (stereo unspecified),1,1.02,3.5,-2.5,0.966,3.4
Cn1nc(CC(=O)NC2CCCCCCCCCCC2)c2ccccc2c1=O,2.3*,1.07,-128.9,-7.1,0.821,17.9
CC(C)c1ccc(NC(=O)NC2CC3CCC(C2)N3Cc2cccs2)cc1 (stereo unspecified),0.8,1.21,20.2,-20.5,1.13,-12.6
Cc1nn(C)c(C)c1NC(=O)Nc1cccc(C(F)(F)F)c1,0.9,1.04,5.7,-4.5,1.06,-6.3
O=C(CSc1cccc[n+]1[O-])Nc1c(Br)cc([N+](=O)[O-])cc1Br,1.2,0.976,-22.1,2.4,1.05,-5.3
COc1ccc(NC(=O)C2CCCN2S(=O)(=O)c2cccc3cccnc23)cc1OC (stereo unspecified),/,0.978,/,2.2,1.28,-27.7
Cc1cccc(NCc2nc3ccccc3n2Cc2ccccc2)c1,9.5*,1.09,i,-8.6,0.98,2.0
COc1ccc(Oc2nc(-c3cccnc3)nc3ccccc23)cc1,/,0.961,/,3.9,0.905,9.5
CCCN1C(=O)c2ccc(C(=O)Nc3nccs3)cc2C1=O,1,1.03,2.0,-3.3,1.22,-21.8
COC(=O)c1cccc(NC(=O)Nc2ccc(Cl)c(Cl)c2)c1,0.9,3.04*,10.5,-204.5,0.995,0.5
Cc1ccc(S(=O)(=O)N2CCCCC2)cc1NC(=O)COC(=O)c1ccccc1F,1.1,0.949,-12.0,5.1,1.1,-9.8
CC(=O)C1=C(C)NC(SCC(=O)c2ccc(Cl)c(Cl)c2)=C(C#N)C1c1ccco1 (stereo unspecified),1,0.804,3.3,19.6,0.65,35.0*
CCCCN(C(=O)c1ccc(-n2nc(C)cc2C)cc1)c1c(N)n(CCC)c(=O)[nH]c1=O,/,0.88,/,12.0,0.909,9.1
Cc1ccc(/C=C2\SC(=S)N(CC3CCCO3)C2=O)o1 (stereo unspecified),/,0.833,/,16.7,1.19,-19.1
CSc1nsc(SC)c1NC(=O)OCCc1ccccn1,0.9,0.588,11.2,41.2*,0.979,2.1

# Compound activity deposited in PubChem BioAssay by Sanford-Burnham Center for Chemical Genomics.
